Compounds with a hit are over-represented: about 4.7% of the library has one in this group of screens.
MC4R antagonist = antagonists of human melanocortin 4 receptor (MC4R). P32245. MC4R-expressing cells, MTII-stimulated cAMP, LANCE TR-FRET. inhibition, % at 6.5 µM. 360,000 tested, 0.48% active. AID 540295;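 active = inhibition above its plate's cutoff, the mean of tested wells on that plate plus 3 SD, cut at about 29% in these data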;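 also: 0% = Melanotan II alone and 100% = Melanotan II plus saturating MCL0020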
Target sequence (P32245 whole entry, looked up): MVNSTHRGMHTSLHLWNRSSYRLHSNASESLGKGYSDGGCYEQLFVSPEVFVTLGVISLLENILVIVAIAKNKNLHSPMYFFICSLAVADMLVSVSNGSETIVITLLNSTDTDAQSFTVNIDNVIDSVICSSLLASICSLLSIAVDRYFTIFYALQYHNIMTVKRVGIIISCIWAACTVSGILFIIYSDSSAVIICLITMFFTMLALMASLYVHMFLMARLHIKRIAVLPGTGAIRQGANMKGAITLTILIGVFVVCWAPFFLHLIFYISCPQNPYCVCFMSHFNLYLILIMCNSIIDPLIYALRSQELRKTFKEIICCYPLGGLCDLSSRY
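System – human MC4R-expressing U2OS cells · Also added – Melanotan II · Dosing – one concentration, 6.5 µM nominal · Timing – 30-min compound, 1-h challenge, 1-h detection, room temperature · Measured by – Eu-cAMP/anti-cAMP TR-FRET, emission 671 nm · Replicates – singlicate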
AHR act = activates the human aryl hydrocarbon receptor | P35869 | AHR-responsive luciferase reporter cells, luminescence | activation, % at 5 µM | 320,000 tested, 2.5% active | AID 2796; in the data active = activation above about 47%;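 also: 0% = vehicle wells and 100% = reference agonist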
MC4R barr agon = human MC4R agonism via beta-arrestin. P32245. U2OS MC4R beta-arrestin complementation, luminescence; percent of melanotan II response, DMSO zero. activation, % at 8.9 µM. 360,000 tested, 0.98% active. AID 540308;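 active = activation above a per-plate cutoff, the mean activation of sample wells on that plate plus 3 SD, cut at about 8% in these data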
GAA850 FXN act = increases GAA850 frataxin promoter reporter activity; HEK293 lucGAA850 FXN promoter luciferase reporter, 24 h; percent of 10 µM SAHA response; AID 540364; 360,000 tested, 0.56% active; activation, % at 6 µM;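 active = activation above the average of all compounds screened plus 3 SD, cutoff fixed separately per campaign, cut at about 7.5% in these data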;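 also: 0% = DMSO wells and 100% = 10 µM SAHA wells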
m5-HT2A agonist = activates the mouse 5-HT2A serotonin receptor | P35363 | activation, % at 7.6 µM | 360,000 tested, 0.66% active | CHO-K1 mHTR2A beta-arrestin complementation, luminescence; percent of 30 µM serotonin response | AID 624169;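 active = activation above a run cutoff, the mean activation of all tested compounds plus 3 SD, cut at about 14% in these data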;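 also: 0% = plate median of compound wells and 100% = 30 µM serotonin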
* hit, by the source's call; x = no result shown.

SMILES	MC4R antagonist	AHR act	MC4R barr agon	GAA850 FXN act	m5-HT2A agonist
COc1ccc(/C=C/C=N/NC(=O)COc2ccc(OC)cc2)cc1	-7	7	3	1	1
COc1ccccc1NS(=O)(=O)c1cccc(C(=O)N/N=C(\C)c2ccc(-n3ccnc3)cc2)c1	16	67*	0	-2	5
CC1NC(=O)c2cc3ccccc3cc2-n2c1nc1ccccc1c2=O (centres undefined)	3	x	0	2	-4
COCCOc1ccc(C(F)(F)F)cc1NC(=O)CN1C(=O)NC2(CCc3ccccc32)C1=O (centres undefined)	-6	5	-2	2	0
COc1ccc(-c2cnc3c(NC=O)cc(-c4ccc(F)cc4)cn23)cc1OC	-25	x	8	-2	4
CC(=O)Nc1cc(-c2ccc(CO)cc2)cn2c(-c3ccc(F)cc3)cnc12	8	x	-2	3	-4
O=C1c2ccccc2-c2onc3ccc(NCCCn4ccnc4)c1c23	x	60*	x	x	x
CN(CC(=O)Nc1ccccc1Cl)C(=O)c1cc2c(s1)CCCCC2	5	x	-5	1	-4
CC1CCN(Cc2nnnn2CCCC(=O)NCC(C)(C)N2CCOCC2)CC1	10	-1	-3	-1	-1
COc1ccc(-c2cc(C(=O)NCc3cccc(C(F)(F)F)c3)[nH]n2)c(C)c1	12	x	1	0	-4
NC1=NC2(CCCCC2)N=C(Nc2ccc(Br)cc2)N1	7	72*	0	2	-6
CCN(Cc1ccccc1)C(=O)c1cc(-c2ccc(OC)c(OC)c2)nc2ccccc12	12	69*	2	-3	1
C=CCSc1nc2sc3c(c2c(=O)n1CC=C)CCc1ccccc1-3	0	33	0	6	-1
C=CCn1c(=NC(=O)C2CC2)sc2cc(NC(C)=O)ccc21	9	62*	0	1	-9
COC(=O)c1ccccc1NC(=O)CSc1nc2ccsc2c(=O)n1Cc1ccc(C(=O)O)cc1	20	x	0	0	1
COc1ccc(OC)c(NC(=O)c2[nH]c(C)c(C(C)=O)c2C)c1	2	75*	-1	2	1
Cc1cc(N)n2nc(-c3ccccc3)cc2n1	14	2	1	4	2
CCOC(=O)c1cnc2ccc(OCC)cc2c1N1CCN(c2ccccc2OC)CC1	32*	38	1	-4	3
COc1cc(C(=O)Nc2nc(-c3ccc(Cl)cc3)c(C)s2)ccc1OCC(=O)Nc1ccc(F)cc1	11	39	5	2	3
CCn1c(-c2ccc(N)cc2)nc2ccccc21	1	6	-1	2	-4
c1ccc(-c2nc3ccccc3c3nc4ccccc4n23)cc1	-1	52*	-1	3	1
CC(C)NC(=O)c1cc(C2CCCCN2C(=O)c2ccc(C#N)cc2)on1 (centres undefined)	5	x	1	-1	-4
COc1ccc2ccccc2c1-c1sc(Nc2ccccc2)n[n+]1-c1ccc(F)cc1	-4	3	12*	-3	-12
Cc1cnc(C(=O)N(c2ccc(N3CCOCC3)cc2)C2C(=O)Nc3ccccc3N=C2c2ccc(F)cc2)cn1 (centres undefined)	x	x	x	x	-6
O=C(Nc1ccc([N+](=O)[O-])cc1NC(=O)c1ccccc1)c1ccccc1	19	x	5	-5	3
SMILES	MC4R antagonist	AHR act	MC4R barr agon	GAA850 FXN act	m5-HT2A agonist
Oc1c(N=Nc2ccc(F)cc2)ccc2ccccc12	13	73*	2	3	4
Fc1ccc(Nc2nc(NCc3ccccc3)nc3ccsc23)cc1	6	x	0	0	-4
Nc1c(-c2cccs2)cnn1-c1nc(-c2ccc(F)cc2)cs1	-1	31	9.6*	2	-3
CC1=C(CC(=O)c2ccc(Cl)cc2)C(=O)c2ccccc2C1=O	-1	55*	3	1	2
COc1ccc2oc(C(=O)NC3CCCCC3)c(C)c2c1	9	19	1	5	0
Cc1ccc(C(=O)N/N=C\C=C\c2ccccc2[N+](=O)[O-])cn1	-11	59*	4	0	-5
O=C(Nc1cccc(F)c1)C1CCCN(c2cnccn2)C1 (centres undefined)	10	52*	-1	-2	-7
NNC(=O)c1ccc(COc2cccc3ccccc23)o1	-1	69*	2	3	-1
CCNC(=S)N(CCc1c(C)[nH]c2ccc(Cl)cc12)Cc1ccco1	5	47*	-1	1	-3
Cn1c(=O)c2[nH]c(Cc3cccc4ccccc34)nc2n(C)c1=O	-7	x	0	-1	-4
COc1ccc(OC)c(C(=O)CSc2nnc(Cc3cccs3)n2CCc2ccccc2)c1	-4	59*	-1	-1	2
CC(C)(C)c1ccc(C(=O)N2CCC2(C)C(=O)NS(=O)(=O)c2ccccc2Cl)cc1 (centres undefined)	10	x	-1	0	5
O=C(/C=C/c1ccncc1)c1ccc2c(c1)OCCO2	25	5	0	1	5
COc1cccc(-c2cc(C(=O)N3CC4(C)CC3CC(C)(C)C4)no2)c1 (centres undefined)	1	-1	1	3	-1
O=C(CNC(=O)/C(=C\c1ccc(F)cc1)NC(=O)c1ccccc1)OCc1ccccc1	44*	-1	0	-1	4
CCC(C)(C)C1CCC2(CC1)NC(=O)N(CC(=O)N1CCN(C(=O)c3ccco3)CC1)C2=O (centres undefined)	-3	-2	0	0	12
Cc1ccc(-n2nc(C)c(NC(=O)CCl)c2C)cc1C	2	52*	-1	-6	0
C/C(O)=C(/C#N)c1nc2ccccc2[nH]1	3	21	0	2	5
CCC(=O)c1ccc(OCC(=O)Nc2ccc3c(c2)OCCO3)cc1	4	6	0	1	4
COc1ccc(/C=N/Nc2nc(C)cc(-c3ccccc3)n2)cc1OC	6	52*	-1	0	0
OC(c1cc(Cl)cc(Cl)c1)c1ncc(-c2cccc(F)c2)[nH]1 (centres undefined)	3	x	5	2	6
O=C(/C(=C/O)N=Nc1cccc(C(F)(F)F)c1)c1ccccc1	-5	75*	0	2	0
Cc1ccsc1C(=O)NNC(=O)c1ccncc1	7	x	-2	2	1
Fc1cccc(Cl)c1/C=C/c1cnc2ccccc2n1	20	66*	0	3	-2
Cc1ccsc1/C=C1\CCc2ccccc2C1=O	-2	50*	-1	-1	-4
NNc1nc(Nc2ccc([N+](=O)[O-])cc2)nc(N2CCCCCC2)n1	3	68*	0	4	-7

Source: PubChem (The Scripps Research Institute Molecular Screening Center)
